SMILES strings stand for the structures.

For this assay, the target named is Sodium-dependent dopamine transporter (Rattus norvegicus, UniProt P23977). Briefly: Binding affinity for dopamine transporters in rat brain tissue. The method, boiled down: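 Crude membrane fraction from rat corpus striatum homogenate. Nonspecific binding defined with 30 μM methylphenidate. Each agent tested at six concentrations in duplicate. Concentration-inhibition curves computer-fit for IC50 ± SEM, converted to Ki = IC50/(1 + [L/Kd]).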
Sequence of Sodium-dependent dopamine transporter (P23977 whole entry): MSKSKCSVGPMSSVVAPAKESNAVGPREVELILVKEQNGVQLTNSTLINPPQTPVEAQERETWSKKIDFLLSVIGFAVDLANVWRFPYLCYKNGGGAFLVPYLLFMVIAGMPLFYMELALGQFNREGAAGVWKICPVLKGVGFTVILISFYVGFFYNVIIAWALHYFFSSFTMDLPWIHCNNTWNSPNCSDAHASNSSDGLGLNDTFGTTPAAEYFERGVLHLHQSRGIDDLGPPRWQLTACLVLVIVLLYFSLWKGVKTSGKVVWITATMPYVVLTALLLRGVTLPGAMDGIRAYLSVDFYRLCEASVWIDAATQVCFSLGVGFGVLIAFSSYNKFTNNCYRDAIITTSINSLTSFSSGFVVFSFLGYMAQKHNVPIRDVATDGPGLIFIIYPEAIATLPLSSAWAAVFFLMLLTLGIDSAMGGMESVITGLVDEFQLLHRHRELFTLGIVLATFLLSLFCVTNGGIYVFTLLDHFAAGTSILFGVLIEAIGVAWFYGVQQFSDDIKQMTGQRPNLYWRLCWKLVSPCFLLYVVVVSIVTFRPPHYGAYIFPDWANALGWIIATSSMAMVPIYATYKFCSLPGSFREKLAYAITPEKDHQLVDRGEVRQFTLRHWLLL
Turning to `CC(C)OC(=O)[C@H]1C(c2cc[c]([Sn]([CH3])([CH3])[CH3])cc2)C[C@H]2CCC1N2CCF` (stereo partly drawn) [(2S,5R)-8-(2-Fluoro-ethyl)-3-(4-trimethylstannanyl-phenyl)-8-aza-bicyclo[3.2.1]octane-2-carboxylic acid isopropyl ester], the Ki amounted to 1.15 µM.

On to `COC(=O)[C@H]1C(c2cc[c]([Sn]([CH3])([CH3])[CH3])cc2)C[C@H]2CCC1N2CCF` (stereo partly drawn) [(2S,5R)-8-(2-Fluoro-ethyl)-3-(4-trimethylstannanyl-phenyl)-8-aza-bicyclo[3.2.1]octane-2-carboxylic acid methyl ester], for which the Ki was above 10 µM.

`CC(C)OC(=O)[C@H]1C(c2cc[c]([Sn]([CH3])([CH3])[CH3])cc2)C[C@H]2CCC1N2CCCF` (stereo partly drawn) [(2S,5R)-8-(3-Fluoro-propyl)-3-(4-trimethylstannanyl-phenyl)-8-aza-bicyclo[3.2.1]octane-2-carboxylic acid isopropyl ester]: the Ki was above 10 µM.

Take `COC(=O)[C@H]1C(c2cc[c]([Sn]([CH3])([CH3])[CH3])cc2)C[C@H]2CCC1N2CCCF` (stereo partly drawn) [(2S,5R)-8-(3-Fluoro-propyl)-3-(4-trimethylstannanyl-phenyl)-8-aza-bicyclo[3.2.1]octane-2-carboxylic acid methyl ester]: the Ki was above 10 µM.

The values above are taken from BindingDB's records for doi:10.1021/jm00037a004 (Research Biochemicals International, 1994).
